{
  "source": "paper PMC3753203",
  "about": "(Journal of immunology (Baltimore, Md. : 1950), 2013)",
  "key": {"[1]": {"target": "T1, recombinant mouse CRT (calreticulin) (Mus musculus, UniProt P14211)", "T1 sequence (P14211 18-416)": "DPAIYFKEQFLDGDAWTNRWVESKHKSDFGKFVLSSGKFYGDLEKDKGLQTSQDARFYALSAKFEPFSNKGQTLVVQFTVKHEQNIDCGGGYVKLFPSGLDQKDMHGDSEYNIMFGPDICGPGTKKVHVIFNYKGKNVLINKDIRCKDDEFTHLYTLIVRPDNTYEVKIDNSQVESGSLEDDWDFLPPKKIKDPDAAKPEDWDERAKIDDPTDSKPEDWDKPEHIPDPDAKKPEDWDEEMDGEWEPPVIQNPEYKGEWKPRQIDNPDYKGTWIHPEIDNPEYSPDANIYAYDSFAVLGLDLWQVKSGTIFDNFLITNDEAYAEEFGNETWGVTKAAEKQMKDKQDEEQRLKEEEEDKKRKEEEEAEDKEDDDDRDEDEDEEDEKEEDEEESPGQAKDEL", "assay": "Surface plasmon resonance binding to immobilized CRT", "details": "SPR, 25°C, 10 mM HEPES pH 7.4, 50 mM KCl, 0.5 mM CaCl2, 100 μM ZnCl2, 0.005% surfactant P-20; mouse CRT immobilized 3000 RU; 10 μl/min; mean ± SEM"}, "NO signaling [2]": {"system": "NO signaling", "assay": "NO signaling activation", "type": "cell-based", "details": "read-out: EC50 NO, Table I"}, "[3]": {"system": "collagen-induced arthritis in mice", "details": "15-mer SE peptidic ligand in vivo in mice; ref [10]; cited from earlier work"}, "trypsin/chymotrypsin": {"system": "trypsin/chymotrypsin", "details": "linear peptidic SE ligand, completely degraded; ref [11]; cited from earlier work"}, "[4]": {"system": "osteoclast differentiation of DBA/1 mouse BMCs", "details": "15-mer linear peptide; ref [10]; cited from earlier work"}, "[5]": {"system": "osteoclasts in CIA joint tissues", "assay": "OC abundance in joint tissue of CIA mice", "type": "in vivo, mouse", "details": "various doses incl. 'subclinical'; N=10 PBS, 5 per treatment group; TRAP", "procedure,_shortened": "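Limbs from CIA mice given weekly i.p. test compound or PBS decalcified 14 days in 10% EDTA, paraffin-embedded, serially sectioned and stained for TRAP (or H&E). TRAP-positive multinucleated cells counted; total across front and rear paws and knees, mean ± SEM. N=10 PBS, 5 per treatment group.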"}, "[6]": {"system": "erosive bone damage in CIA mice", "assay": "Micro-CT of bone damage in CIA mice", "type": "in vivo, mouse", "details": "all treated mice, various doses", "procedure,_shortened": "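Limbs from arthritic mice fixed in 10% formalin, stored in 70% ethanol, scanned in water: 80 kV, 80 μA, 0.508 mm Al filter plus acrylic beam flattener, 1600 ms/frame, 400 views at 0.5°, 4 frames averaged, 2×2 binning, 18 μm voxels. Bone masks for carpals, tarsals, calcaneus, talus, phalanges; thresholds 2000 HU cortical, 1200 HU trabecular.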"}, "[7]": {"system": "osteoclast formation of BMCs harvested from CIA mice", "assay": "Ex vivo OC differentiation of BMCs from treated CIA mice", "type": "in vivo, mouse", "details": "6 days OC-differentiating culture, dose-dependent pattern", "procedure,_shortened": "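DBA/1 mice (7 weeks) were immunised intradermally at the tail base with 100 μg chicken CII in CFA. They received test compound intraperitoneally once weekly at 0.0, 0.8, 8 or 80 ng/gm BW in 50 μl PBS. Bone marrow cells were then cultured for 6 days under OC-differentiating conditions (M-CSF 10 ng/ml; RANKL 20 ng/ml added after day 2). TRAP-positive multinucleated cells (>3 nuclei) were counted.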"}, "NO signaling [8]": {"system": "NO signaling", "details": "ref [11]; cited from earlier work"}, "bone damage in CIA mice": {"system": "bone damage in CIA mice", "assay": "X-ray radiological scoring of bone damage in CIA mice", "type": "in vivo, mouse", "details": "0.8 and 8.0 ng/gm BW, N = 10, score 0-5", "procedure,_shortened": "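CIA mice dosed weekly i.p. with 0.8 or 8.0 ng/gm BW test compound or PBS. Limbs X-rayed on a microradiography system (anode current 25mA, 4.5 s exposure). Coded films scored blind by a rheumatologist, front and rear paws separately, 0–5 (none to complete joint destruction). N=10.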"}, "[9]": {"system": "ROS production in RAW 264.7 pre-OC cells", "assay": "ROS production", "type": "cell-based, mouse", "details": "RAW 264.7, 3 × 10^4/well, in words", "procedure,_shortened": "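RAW 264.7 cells, 3×10^4 per well, exposed to various test compound concentrations and loaded with CM-H2DCFDA. Fluorescence (ex 488/em 515 nm) read every 5 min over 500 min; ROS expressed as FU/min.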"}, "[10]": {"system": "bone matrix degradation by DBA/1 mouse BMC-derived OCs", "assay": "Degradation of artificial", "type": "cell-based", "details": "100 nM c(HS4-4), primary DBA/1 BMCs, day 15, Von Kossa", "procedure,_shortened": "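Test compound (100 nM) or PBS was added to mouse BMC cultures on osteoblast-derived matrix. SaOS-2 cells (12,000/well) grew in McCoy's 5A/15% FBS; at 80–90% confluence they were switched to osteoblast differentiation medium (10% FBS, 2mM glutamine, ascorbic acid, 10mM β-glycerol phosphate) for 20–25 days, then removed with 15mM NH4OH. DBA/1 BMCs (200,000/well) received M-CSF 10 ng/ml for 2 days, then M-CSF plus RANKL 20 ng/ml. At day 15, cells were removed; remaining matrix was Von Kossa-stained, photographed and area-quantified.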"}, "[11]": {"system": "osteoclast differentiation of DBA/1 mouse BMCs", "assay": "In vitro OC differentiation, mouse bone marrow cells", "type": "cell-based", "details": "M-CSF + RANKL, 6 days"}, "[12]": {"system": "collagen-induced arthritis in DBA/1 mice", "assay": "Collagen-induced arthritis: onset, incidence, arthritis score", "type": "in vivo, mouse", "details": "i.p.; for disease incidence: log-rank (Mantel-Cox)"}, "[13]": {"system": "TRAP-positive mononuclear (pre-OC) bone marrow cells", "assay": "Pre-OC abundance in bone marrow of CIA mice", "type": "in vivo, mouse", "procedure,_shortened": "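Fresh bone marrow cells harvested from CIA mice dosed weekly i.p. with various amounts of test compound or PBS; TRAP staining used to enumerate pre-osteoclasts.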"}, "[14]": {"system": "bovine cortical bone disks / mouse BMC-derived OCs", "assay": "Ex vivo degradation of bovine bone disks", "type": "cell-based", "details": "100 nM c(HS4-4), mouse BMCs, 10 days, OC counts and resorption pits", "procedure,_shortened": "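Bovine cortical bone disks (5-mm) were sonicated in water, stored dry, and sterilised in ethanol plus 30 min UV. Culture ran 10 days, medium renewed every other day. TRAP-positive OCs per disk were counted; cells were sonicated off in ammonium hydroxide; disks were stained with 1% toluidine blue for 30 s; pits were counted across the whole surface by reflected light. Mean ± SEM.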"}, "[15]": {"details": "80 ng/gm BW per week, N=10 per group"}, "[16]": {"details": "800 ng/gm BW per week, N=10 per group"}},
  "note": "pEC50: −log10 of the molar value.",
  "data": [
    {"substance": "65-KDLLEQKRAAVDTYC-79 [65-79*0401]", "values": [
      {"measurement": "Affinity to CRT, ka", "setting": "[1]", "value": "5.1 ± 4.8 ×10^4 1/Ms"},
      {"measurement": "Affinity to CRT, kd", "setting": "[1]", "value": "7.4 ± 3.1 ×10^−3 1/s"},
      {"measurement": "pEC50", "setting": "NO signaling [2]", "value": 4.22},
      {"measurement": "effect on erosive bone damage in CIA", "setting": "[3]", "value": "enhanced erosive bone damage in collagen-induced arthritis"},
      {"measurement": "time to complete degradation by trypsin/chymotrypsin", "setting": "trypsin/chymotrypsin", "value": "≤ 30", "unit": "min"},
      {"measurement": "osteoclastogenesis activation", "setting": "[4]", "value": "can activate osteoclastogenesis"}
    ]},
    {"substance": "70-QKRAA-74 [70-74*0401]", "values": [
      {"measurement": "Affinity to CRT, ka", "setting": "[1]", "value": "2.9 ± 2.9 ×10^2 1/Ms"},
      {"measurement": "Affinity to CRT, kd", "setting": "[1]", "value": "5.6 ± 5.1 ×10^−3 1/s"}
    ]},
    {"substance": "cQKRAA [c(HS4-4)]", "values": [
      {"measurement": "OC numbers in arthritic joints", "setting": "[5]", "value": "significantly higher numbers of OCs"},
      {"measurement": "erosive bone damage (micro-CT)", "setting": "[6]", "value": "more severe erosive bone damage"},
      {"measurement": "OCs formed ex vivo by BMCs from treated CIA mice", "setting": "[7]", "value": "significantly higher numbers of OCs in a similar dose-dependent pattern"},
      {"measurement": "Affinity to CRT, ka", "setting": "[1]", "value": "2.7 ± 0.5 ×10^3 1/Ms"},
      {"measurement": "Affinity to CRT, kd", "setting": "[1]", "value": "1.4 ± 0.2 ×10^−3 1/s"},
      {"measurement": "pEC50", "setting": "NO signaling [2]", "value": 9.00},
      {"measurement": "NO signaling activation, concentration", "setting": "NO signaling [8]", "value": "low nM concentrations"},
      {"measurement": "bone damage (radiological score, X-ray)", "setting": "bone damage in CIA mice", "value": "significantly higher bone damage"},
      {"measurement": "ROS signaling", "setting": "[9]", "value": "activated ROS signaling"},
      {"measurement": "degradation of artificial bone matrix", "setting": "[10]", "value": "higher capacity to degrade artificial bone matrix"},
      {"measurement": "OC differentiation (in words)", "setting": "[11]", "value": "markedly enhanced OC differentiation in a dose-dependent manner"},
      {"measurement": "CIA soft tissue disease parameters (onset, incidence, score)", "setting": "[12]; 0.8 ng/gm BW per week", "value": "no effect on any of the three CIA soft tissue disease parameters"},
      {"measurement": "CIA soft tissue disease parameters (onset, incidence, score)", "setting": "[12]; 8.0 ng/gm BW per week", "value": "no effect on any of the three CIA soft tissue disease parameters"},
      {"measurement": "disease onset", "setting": "[12]; [15]", "value": "significantly facilitated disease onset"},
      {"measurement": "mean arthritis scores (joint swelling)", "setting": "[12]; 80 ng/gm BW per week, N=10 per group, 4-point scale per paw", "value": "significantly increased mean arthritis scores"},
      {"measurement": "disease incidence", "setting": "[12]; [15]", "value": "increased disease incidence"},
      {"measurement": "mean arthritis scores, effect in the higher dose", "setting": "[12]; 800 ng/gm BW per week (\"the higher dose\"), N=10 per group", "value": "but not in the higher dose"},
      {"measurement": "disease onset", "setting": "[12]; [16]", "value": "significantly facilitated disease onset"},
      {"measurement": "disease incidence", "setting": "[12]; [16]", "value": "increased disease incidence"},
      {"measurement": "TRAP-positive pre-OC cells in bone marrow", "setting": "[13]; 80 ng/gm BW group", "value": "peak effect"},
      {"measurement": "TRAP-positive mononuclear (pre-OC) cells in bone marrow, dose dependence", "setting": "[13]; all c(HS4-4)-treated mice", "value": "dose-dependent effect"},
      {"measurement": "degradation of bovine bone disks", "setting": "[14]", "value": "higher capacity to degrade artificial bone matrix and bovine bone disks ex vivo"}
    ]}
  ]
}
